LYPLA2 counter – blocks human lysophospholipase 2, a PME1 counter-screen | O95372 | recombinant LYPLA2, FP-Rh probe fluorescence polarization | inhibition, % at 5.9 µM | hit rate 0.38% among 320,000 | AID 2177;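 active = inhibition above the screen-wide mean plus 3 SD, limit set per campaign, cut at about 26% in these data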
Fam108B counter – blocks mouse Fam108B hydrolase in RBBP9 counter-screen. hit rate 0.33% among 300,000. AID 1947. recombinant Fam108B, FP-Rh probe fluorescence polarization. inhibition, % at 9.51 µM;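 active = inhibition above the screen mean inhibition plus 3 SD, computed separately per campaign, cut at about 18% in these data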;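 note: inhibitors lower polarization as less probe binds the enzyme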
proCasp7 act – activates human procaspase-7, counter-screen for procaspase-3 activators; AID 463210; recombinant procaspase-7, Ac-DEVD-pNA absorbance 405 nm; D23A/D198A/D206A triple mutant, cannot self-cleave; scale: DMSO 0, 5 µM enzyme 100; P55210; activation, % at 8.5 µM; hit rate 0.093% among 330,000;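 active = percent activation above the screen-wide mean plus 3 SD, cut at about 25% in these data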
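Replicates: singlicate. Assay system: Procaspase-7 triple mutant (PC-7 D3A). Signal: 405 nm absorbance of p-nitroaniline. Times: 1 h preincubation, 2 h reaction. Buffer or medium: Zinc-free HEPES pH 7.4 with 300 mM NaCl, 0.01% Triton X-100. Also added: DEVD-pNA substrate. Benchmarks: DMSO wells as 0%, DMSO with 5 µM added PC-7 as 100%.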
PME-1 primary – blocks human protein phosphatase methylesterase 1; Q9Y570; hit rate 0.53% among 320,000; inhibition, % at 5.9 µM; recombinant PME-1, FP-Rh probe fluorescence polarization;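 active = inhibition above the campaign mean of all compounds plus 3 SD, cut at about 26% in these data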;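 note: competitive labeling of PME-1 active site by serine hydrolase directed probe; inhibitors block probe labeling so polarization falls and inhibition rises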
Target sequence (Q9Y570 whole entry, looked up): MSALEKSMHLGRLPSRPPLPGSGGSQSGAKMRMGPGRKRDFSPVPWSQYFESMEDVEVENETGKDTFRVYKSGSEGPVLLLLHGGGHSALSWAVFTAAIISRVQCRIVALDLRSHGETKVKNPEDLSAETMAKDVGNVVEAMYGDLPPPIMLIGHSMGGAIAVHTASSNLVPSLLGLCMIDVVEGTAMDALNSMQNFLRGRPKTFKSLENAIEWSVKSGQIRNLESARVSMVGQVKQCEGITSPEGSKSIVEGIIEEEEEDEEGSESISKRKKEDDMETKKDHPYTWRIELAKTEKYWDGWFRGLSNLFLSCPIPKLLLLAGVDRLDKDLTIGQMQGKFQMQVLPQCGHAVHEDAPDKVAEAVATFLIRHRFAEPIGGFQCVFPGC
proCasp3 act – procaspase-3 (human) activation; activation, % at 8.5 µM; recombinant procaspase-3 D3A, Ac-DEVD-pNA absorbance 405 nm; hit rate 0.11% among 330,000; P42574;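 active = activation above the mean of all tested compounds plus 3 SD, cut at about 21% in these data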
Target sequence (P42574 whole entry D9A/D28A/D175A): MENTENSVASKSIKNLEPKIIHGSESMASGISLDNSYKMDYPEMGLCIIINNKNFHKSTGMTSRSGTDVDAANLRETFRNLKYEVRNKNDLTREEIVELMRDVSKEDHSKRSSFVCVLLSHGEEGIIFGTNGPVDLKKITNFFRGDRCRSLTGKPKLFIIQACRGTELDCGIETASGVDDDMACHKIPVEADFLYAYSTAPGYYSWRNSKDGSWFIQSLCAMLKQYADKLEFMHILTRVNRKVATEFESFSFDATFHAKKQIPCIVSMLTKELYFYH
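Compound: 8.5 µM single point, 0.8% DMSO / Material: Autoprocessing-dead procaspase-3 D3A mutant enzyme / Timing: 1 h preincubation plus 2 h reaction at 25 °C / Medium: Zinc-free HEPES/NaCl buffer with 0.01% Triton X-100 at pH 7.4 / Technique: 405 nm absorbance of p-nitroaniline, reads at 0 and 120 min / Repeats: one well per compound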
LYPLA1 inh – blocks human lysophospholipase 1, a PME1 counter-screen; recombinant LYPLA1, FP-Rh probe fluorescence polarization; AID 2174; inhibition, % at 5.9 µM; O75608; hit rate 0.16% among 320,000;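 active = inhibition above the mean of all tested compounds plus 3 SD, set per campaign, cut at about 14% in these data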;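 note: inhibitors block serine hydrolase probe labeling of LYPLA1 so polarization falls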
Large screens that a line does not name were inactive. An excerpt weighted towards active compounds, which were near 1% of everything screened.

O=c1[nH]c(N/N=C/c2cc3c(cc2[N+](=O)[O-])OCO3)nc2ccccc12	none
CCn1cc(-c2ccccc2)c(C(=O)O)c1-c1ccc(OC)cc1	none
CC1=NOC2(C1)N(C)c1ccccc1C2(C)C (stereo not given)	none
Cc1ccc(NC(=S)NC(=O)c2ccc(-c3ccc(Cl)cc3)o2)c(O)c1	PME-1 primary 30
Brc1ccc(-c2ccc(C3Nc4cccc5cccc(c45)N3)o2)cc1	PME-1 primary 41 (no result: Fam108B counter)
Nc1ccc(N2CCN(CCCCN3C(=O)C4CCCN4C3=O)CC2)cc1 (stereo not given)	LYPLA2 counter 29
CN(C)c1ccc(CNC(=O)CN(C)S(=O)(=O)c2cccc3cccnc23)cc1	PME-1 primary 33
COc1cc(/C=N/NC(=S)Nc2cccc(S(=O)(=O)N(C)C)c2)cc(OC)c1O	PME-1 primary 29
Cc1ccc(NC(=O)CN2C(=O)CSc3ccc(S(=O)(=O)N4CCCCC4)cc32)cc1	none
COCCOc1ccc(C(F)(F)F)cc1NC(=O)COC(=O)c1ccc(N2CCCC2=O)cc1	none (no result: LYPLA2 counter, Fam108B counter, PME-1 primary, LYPLA1 inh)
O=C(CSc1nnc(SCc2cccc3ccccc23)s1)N/N=C/c1c[nH]c2ccccc12	Fam108B counter 34, PME-1 primary 26
CN(C)C(CNC1CC(C)(C)NC(C)(C)C1)c1cccc(F)c1 (stereo not given)	none
COC(=O)N1C(=O)[C@](c2ccc(OC)cc2)(C(C)C)N1C(=O)OC	PME-1 primary 49
COc1cc(N/N=C(\C)c2ccc(O)c(C)c2)nc(-c2ccccc2)n1	PME-1 primary 30
CCCCCn1c(CN2CCN(Cc3ccccc3)CC2)nc2c1c(=O)n(C)c(=O)n2C	none
CCOc1ccc(C(=O)NC(C)CCc2ccccc2)cc1 (stereo not given)	PME-1 primary 39
Clc1ccc2c(NCc3ccccn3)ccnc2c1	none
CCOC(=O)C(C)On1c(-c2ccc(Cl)cc2)nc2ccc([N+](=O)[O-])cc21 (stereo not given)	none
O=C(N/N=C/c1ccc(O)cc1O)c1ccc(NC(=O)C2CCCCC2)cc1	proCasp3 act 48
Nc1nnn(CC(=O)N/N=C/c2ccccc2Cl)n1	none
COC(=O)N1C(=O)[C@](c2ccccc2)(C2CCCCC2)N1C(=O)OC	PME-1 primary 71
CCOc1cc(/C=N/NC(=O)c2cccc([N+](=O)[O-])c2)ccc1OS(=O)(=O)c1ccccc1	PME-1 primary 41
CC(CCCC(C)(C)O)NC(=O)c1cc(COc2ccc3ncccc3c2)on1 (stereo not given)	none
C/C(=N\Nc1ccccc1C(=O)O)c1ccncc1	PME-1 primary 73
COc1cccc(/C=N/NC(=S)Nc2cccc(S(=O)(=O)N(C)C)c2)c1	none
Cc1cccc(C(=O)Oc2ccc(/C=N/O)cc2)c1	none
C=CCSC1=N/C(=C\c2cc(OCC)c(OC(C)=O)c([N+](=O)[O-])c2)C(=O)S1	PME-1 primary 64
COc1cccc(/C=N/NC(=O)c2oc3nc(-c4ccccc4)cc(-c4ccco4)c3c2N)c1	none
COc1ccccc1NC(=O)c1c(Nc2ccccc2F)sc(C(=O)Nc2cccc(Cl)c2)c1N	none
O=C(Nc1cccc(C(=O)N2CCCc3ccccc32)c1)c1ccccc1	none
C=CCn1c(O)c(N=Nc2ccccc2O)c2ccccc21	PME-1 primary 34 (no result: Fam108B counter)
Oc1ccc(-c2cnc(-c3ccc(O)cc3)nc2)cc1	PME-1 primary 36
COC(=O)N1C(=O)[C@](CC(C)C)(c2ccccc2)N1C(=O)OC	PME-1 primary 28
CCOC(=O)c1ccc(NC(=O)Nc2ccc3c4c(cccc24)C(=O)N3CC)cc1	PME-1 primary 28
COc1ccc(/C(C)=C2/SC(=S)N(CCC(=O)O)C2=O)cc1	PME-1 primary 27
Cc1ccc(CC(=O)N2CCN(c3ccc([N+](=O)[O-])cc3)CC2)cc1	none
O=C(CN1CCN(C(=O)c2cccc(-n3cnnn3)c2)CC1)Nc1ccccc1Cl	none (no result: Fam108B counter)
CCOC(=O)C(C)On1c(-c2ccccc2)nc2ccc([N+](=O)[O-])cc21 (stereo not given)	PME-1 primary 27
CC(=O)c1c(C)[nH]c(C(=O)C(C)Sc2nnc(NC3CC3)s2)c1C (stereo not given)	none (no result: Fam108B counter)
O=[N+]([O-])c1ccccc1N/N=C/c1c[nH]c2ccccc12	PME-1 primary 50
Cc1ccc(-c2nc(Nc3ccccc3)n[nH]2)cc1	PME-1 primary 41
CC(C)(C)c1ccc(S(=O)(=O)/N=C2\C=C(NS(=O)(=O)c3ccccc3)C(=O)c3ccccc32)cc1	none
COc1cc(C)c(CN2CCN(S(=O)(=O)c3ccc(Cl)s3)CC2)cc1OC	none (no result: Fam108B counter)
Cc1sc2ncnc(OCC(=O)N3CCN(S(=O)(=O)c4ccc(Cl)cc4)CC3)c2c1C	PME-1 primary 40
O=C1COc2ccc(C(=O)NCc3ccco3)cc2N1	none
Cc1cc(O)c(NC(=S)NC(=O)c2ccc(-c3ccc(Cl)cc3)o2)cc1C	PME-1 primary 39
COc1ccc(C(=O)Nc2cccc([N+](=O)[O-])c2)cc1Br	none
Cc1cnc(C(=O)OCc2ccc(C#N)cc2)cn1	none
FC(F)(F)c1ccccc1-n1ccnc1	none
O=C(N/N=C/c1ccc(O)cc1O)C1CC1	none
C=CCSC1=N/C(=C\c2ccc3c(c2)OCO3)C(=O)S1	none
O=C(/C=C1\NC2(CCCC2)Cc2ccccc21)C(=O)N/N=C/c1ccc(O)c(O)c1	PME-1 primary 32
Cc1cc(C)c(C#N)c(SCc2c(F)cccc2[N+](=O)[O-])n1	LYPLA2 counter 34
Cc1cc(C(=O)N/N=C/c2cccc([N+](=O)[O-])c2)c(C)n1-c1ccccc1	PME-1 primary 29
CCOC(=O)C1=C(N)Oc2c(oc(CO)cc2=O)C1c1ccccc1 (stereo not given)	none
CC(OC(=O)c1cccc([N+](=O)[O-])c1)C(=O)N1CCc2ccccc21 (stereo not given)	none (no result: Fam108B counter)
COc1cccc(C(CNC(=O)c2ccc(Cl)c(S(=O)(=O)N3CCCC3)c2)N(C)C)c1 (stereo not given)	none (no result: LYPLA2 counter, Fam108B counter, PME-1 primary, LYPLA1 inh)
Cc1ccc(F)cc1NC(=O)C1C2CCC(O2)C1C(=O)O (stereo not given)	none
CCOc1ccccc1/C=C(\C#N)C(=O)Nc1cccc(C(=O)O)c1	PME-1 primary 142
O=C(Nc1ccc2nc(-c3ccco3)c(-c3ccco3)nc2c1)N1CCCCCC1	Fam108B counter 40

From PubChem BioAssay
